Reference: paper PMC9016318 (Cancer Research and Treatment : Official Journal of Korean …, 2021)
No end group written: not given here.

Tests used:
[1] = tested on: Cal27 cells; experiment: CCK-8 cytotoxicity, Cal27 cells; assay type: cell-based, human; conditions: CCK-8, 64 μM, 24 hours
How it was run: (§1)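 Cells were seeded in 96-well plates and cultured 24 h: Jurkat T at 4,000/well, Cal27 at 2,000/well. Test peptide was added at 1–64 μM for 24 h, then CCK-8 for 2 h, and absorbance was read at 450. Viability % = (sample − no-cell baseline with peptide)/(untreated control − no-cell blank) × 100. Data are mean±standard error of three separate experiments.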

[2] = tested on: Jurkat T cells; experiment: CCK-8 cytotoxicity, Jurkat T cells; assay type: cell-based, human; conditions: CCK-8, 64 μM, 24 hours
How it was run: as §1

[3] = tested on: ICIK cells; experiment: CCK-8 cytotoxicity, ICIK cells; assay type: cell-based, human; conditions: CCK-8, 64 μM, 24 hours
How it was run: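 ICIK cells were human blood PBMCs, Ficoll-separated, held overnight at 4°C on anti-CD3 (OKT3, 10 μg/mL) coated dishes, then grown 10 days in RPMI 1640/10% FBS with IFN-γ 2000 U/mL and IL-2 10 ng/mL. They were seeded at 4,000/well and cultured 24 h. Test peptide at 1–64 μM was added for 24 h, then CCK-8 for 2 h, and absorbance read at 450. Viability was blank/baseline-corrected against untreated wells.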

[4] = molecular target: human recombinant PD-1 protein (human, UniProt Q15116); experiment: SPR
Chain of human recombinant PD-1 protein (Q15116 25-170): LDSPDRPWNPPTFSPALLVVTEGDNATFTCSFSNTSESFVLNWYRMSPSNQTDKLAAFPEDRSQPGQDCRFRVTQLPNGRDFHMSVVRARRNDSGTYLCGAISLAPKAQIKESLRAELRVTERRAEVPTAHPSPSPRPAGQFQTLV

SRLKEIANSPTQFWRMVARNTLGNGAKQSLNIEHARL [nABP284]
cytotoxicity to stimulated Cal27 cells [1]: not directly cytotoxic
cytotoxicity to Jurkat T cells [2]: not directly cytotoxic
cytotoxicity to ICIK cells [3]: not directly cytotoxic

SRLKEIANSPTQFWRMVARNTLGNGAKQSLNIEHARL [nABP284]
Kd [4]: 11.8 µM
